The text below walks through data of ChEMBL document CHEMBL1142308, “Synthesis and structure-activity relationships of N-(3-phenylpropyl)-N'-benzylpiperazines: Potent ligands for sigma1 and sigma2 receptors” (Bioorg Med Chem, 2008).

In test [1] the target is T1, Sigma non-opioid intracellular receptor 1 (Cavia porcellus, UniProt Q60492). Put plainly: Displacement of [3H](+)-PTZ from sigma1 receptor in Hartley guinea pig brain. (In a radioligand displacement assay an active substance lowers the binding of a labelled ligand.)
Test [2] in a line: Displacement of [3H]DTG from sigma2 receptor in Hartley guinea pig brain. Also on record: species or system Cavia porcellus.
For test [3], the target named is Delta-type opioid receptor (Mus musculus) (UniProt P32300). In words: Displacement of [3H]NTI from delta opioid receptor in mouse brain. It is filed as tissue-based. Also on record: concentration or dose not given beside the values. A digest of the protocol:
(§1)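 Brain membranes came from guinea pig for mu and kappa and from mouse for delta. Radioligands were [3H]DAMGO (mu), [3H]NTI (delta) and [3H]U69,593 (kappa). The read-out is percent displacement of radioligand binding at a single concentration of 1–2 of test compound.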

Test [4] has as its target Mu-type opioid receptor (Cavia porcellus) (UniProt P97266). Put plainly: Displacement of [3H]DAMGO from mu opioid receptor in guinea pig brain. Also on record: concentration or dose not given beside the values. A digest of the protocol: as §1
The target of test [5] is Kappa-type opioid receptor (Cavia porcellus) (UniProt P41144). In words: Displacement of [3H]U69593 from kappa opioid receptor in guinea pig brain. Also on record: concentration or dose not given beside the values. A digest of the protocol:
as §1

For the next test, the species on record is Cavia porcellus. In words: Ratio of Ki for sigma2 receptor in Hartley guinea pig brain to Ki for sigma1 receptor in Hartley guinea pig brain. An outline of the steps: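 Selectivity is expressed as the sigma2/sigma1 Ki ratio. The sigma1 Ki comes from [3H](+)-pentazocine displacement and the sigma2 Ki from [3H]DTG displacement, both in guinea pig brain. Each Ki is from Cheng-Prusoff, using Kd 2.3 nM and 23.9 nM respectively, with duplicates repeated 3–6 times.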

Test [6] is described as follows: Binding affinity to sigma receptor.
Test [7] addresses T2, 5-hydroxytryptamine receptor 1A (Homo sapiens, UniProt P08908).
T2 sequence (P08908 whole entry): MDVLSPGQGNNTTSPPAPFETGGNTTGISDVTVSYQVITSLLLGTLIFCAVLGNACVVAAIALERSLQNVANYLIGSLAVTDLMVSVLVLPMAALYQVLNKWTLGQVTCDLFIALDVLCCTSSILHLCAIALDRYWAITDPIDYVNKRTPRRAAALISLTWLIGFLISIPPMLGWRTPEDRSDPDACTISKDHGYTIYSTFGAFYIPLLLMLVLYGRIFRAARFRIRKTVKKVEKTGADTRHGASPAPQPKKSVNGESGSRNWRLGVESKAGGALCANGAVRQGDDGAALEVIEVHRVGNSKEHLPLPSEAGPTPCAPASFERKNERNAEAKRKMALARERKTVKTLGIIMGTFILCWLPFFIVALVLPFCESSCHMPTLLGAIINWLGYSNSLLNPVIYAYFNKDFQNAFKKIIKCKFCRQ
In words: Binding affinity to 5HT1A receptor.

The target of a further test is D(2) dopamine receptor (Homo sapiens, UniProt P14416). Put plainly: Binding affinity to dopamine D2 receptor.
In test [8] the target is T1, Sigma non-opioid intracellular receptor 1. Put plainly: Displacement of [3H]pentazocine from sigma1 receptor in guinea pig membrane. The class given is cell membranes.
The target is the same in test [9]. In words: Displacement of [3H]pentazocine from sigma1 receptor in guinea pig membrane in presence of phenytoin. It is filed as cell membranes. An outline of the steps: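 [3H](+)-pentazocine sigma1 binding run as the standard assay, but with phenytoin in 0.15 M NaOH vehicle added to every tube; parallel controls received NaOH only. Trials performed in duplicate, 3–5 trials; ratio of IC50 with versus without phenytoin used for agonist/antagonist profiling.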

For test [10], the target named is Sigma non-opioid intracellular receptor 1 (Cavia porcellus) (UniProt Q60492). Put plainly: Ratio of IC50 for sigma1 receptor in absence of phenytoin to in presence of phenytoin in guinea pig membrane. The class given is cell membranes. An outline of the steps: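 Sigma1 competition binding against [3H](+)-pentazocine in guinea pig brain homogenates, with phenytoin in 0.15 M NaOH vehicle added to every tube, alongside controls given only 0.15 M NaOH. Incubation medium was pH 7.44 at 37 °C with the NaOH additions. Ratio is IC50 without phenytoin over IC50 with it. Run in duplicate, repeated 3–6 times.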

pIC50, pKi: −log10 of the molar value.

Chain of Mu-type opioid receptor (Cavia porcellus) (P97266 whole entry): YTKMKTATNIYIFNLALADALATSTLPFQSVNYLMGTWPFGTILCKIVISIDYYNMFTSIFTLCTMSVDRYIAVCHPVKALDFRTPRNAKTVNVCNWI
Chain of Delta-type opioid receptor (Mus musculus) (P32300 whole entry): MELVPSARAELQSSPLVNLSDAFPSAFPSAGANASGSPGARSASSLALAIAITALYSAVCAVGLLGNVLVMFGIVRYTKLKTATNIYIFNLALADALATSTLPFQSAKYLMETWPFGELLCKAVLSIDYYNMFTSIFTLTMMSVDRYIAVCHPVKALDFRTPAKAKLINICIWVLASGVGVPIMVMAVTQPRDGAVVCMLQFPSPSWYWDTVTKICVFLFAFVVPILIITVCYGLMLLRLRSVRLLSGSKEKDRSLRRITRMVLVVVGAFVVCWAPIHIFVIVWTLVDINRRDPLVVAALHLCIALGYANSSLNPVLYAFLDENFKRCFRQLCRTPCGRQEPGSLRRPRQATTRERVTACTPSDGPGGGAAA
T1 sequence (Q60492 whole entry): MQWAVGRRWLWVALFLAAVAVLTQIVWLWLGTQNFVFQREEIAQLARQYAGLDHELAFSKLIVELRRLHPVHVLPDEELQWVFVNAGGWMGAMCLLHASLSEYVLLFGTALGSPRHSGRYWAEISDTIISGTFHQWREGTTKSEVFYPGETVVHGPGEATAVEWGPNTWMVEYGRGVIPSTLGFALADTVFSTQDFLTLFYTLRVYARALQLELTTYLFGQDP
Chain of Kappa-type opioid receptor (Cavia porcellus) (P41144 whole entry): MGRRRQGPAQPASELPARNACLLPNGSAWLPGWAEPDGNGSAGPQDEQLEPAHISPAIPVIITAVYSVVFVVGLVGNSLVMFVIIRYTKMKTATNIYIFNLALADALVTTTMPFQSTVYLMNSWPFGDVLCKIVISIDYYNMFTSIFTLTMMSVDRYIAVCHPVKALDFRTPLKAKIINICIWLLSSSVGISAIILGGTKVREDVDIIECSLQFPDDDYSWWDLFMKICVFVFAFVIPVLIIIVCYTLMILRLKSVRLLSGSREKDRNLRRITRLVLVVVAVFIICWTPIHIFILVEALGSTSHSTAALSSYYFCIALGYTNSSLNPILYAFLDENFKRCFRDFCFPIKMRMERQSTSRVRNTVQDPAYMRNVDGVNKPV
Chain of Sigma non-opioid intracellular receptor 1 (Cavia porcellus) (Q60492 whole entry): as the sequence (Q60492 whole entry) above
Chain of D(2) dopamine receptor (P14416 whole entry): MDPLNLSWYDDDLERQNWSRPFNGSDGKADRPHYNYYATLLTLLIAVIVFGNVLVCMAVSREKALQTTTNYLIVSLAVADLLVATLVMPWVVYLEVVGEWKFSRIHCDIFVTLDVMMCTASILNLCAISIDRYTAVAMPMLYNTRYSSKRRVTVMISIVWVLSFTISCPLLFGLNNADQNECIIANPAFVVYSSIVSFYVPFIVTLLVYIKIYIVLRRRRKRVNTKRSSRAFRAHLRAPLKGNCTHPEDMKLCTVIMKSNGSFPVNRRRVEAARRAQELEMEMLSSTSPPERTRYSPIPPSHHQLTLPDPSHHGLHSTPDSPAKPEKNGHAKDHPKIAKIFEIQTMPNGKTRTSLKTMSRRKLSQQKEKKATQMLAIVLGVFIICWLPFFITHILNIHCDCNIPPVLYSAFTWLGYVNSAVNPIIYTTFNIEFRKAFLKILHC

By pKi is commonly meant −log10 of the Ki, conventionally taken in molar units. As for `Brc1ccccc1CN1CCN(CCCc2ccccc2)CC1`, the pKi in test [1] was 9.22; in [2], 8.39. Besides, the Activity in test [3], in test [4] and in [5] was less than 5% each time. Further, the Ratio Ki in the test filed under Cavia porcellus is 6.9.

Consider `O=[N+]([O-])c1cccc(CN2CCN(CCCc3ccccc3)CC2)c1`, for which the negative-log Ki (pKi) in test [1] was 9.03; in [2] it was 8.80. The Activity in test [3], in test [4] and in test [5] was less than 5% throughout. In addition, in the test filed under Cavia porcellus, the Ratio Ki amounted to 1.7.

Take `COc1ccc(CCN2CCN(CCCc3ccccc3)CC2)cc1OC` [[11C]SA4503]: the pKi in [2] was 7.05.

For `Ic1cccc(CN2CCN(CCCc3ccccc3)CC2)c1`, the negative logarithm of the Ki (pKi) in test [1] is 9.41; in test [2], 8.99. The Activity in test [3], in [4] and in [5] was less than 5% throughout. Besides, the Ratio Ki in the test filed under Cavia porcellus stood at 2.6.

As a reminder, the pIC50 is the negative decadic logarithm of the IC50, by convention in mol/L. `c1ccc(CCCN2CCN(Cc3ccccc3)CC2)cc1`: the results for the pKi in test [1] and in [2] were 9.18 and 7.46, respectively. In addition, the Activity in [3], in [4] and in [5] was less than 5% throughout. Further, in the test filed under Cavia porcellus, the Ratio Ki turned out to be 52. Moreover, the pIC50 in test [6] is 7.70; in test [7] it was less than 7.00; on D(2) dopamine receptor, less than 7.00; in test [8] it was 8.83; in [9] it was 8.72. Moreover, in [10], the Ratio IC50 is 0.8.

With `COc1ccc(CN2CCN(CCCc3ccccc3)CC2)cc1`, the negative-log Ki (pKi) in [1] is 9.12; in test [2], 7.48. Moreover, the Activity in test [3], in test [4] and in [5] was less than 5% throughout. Further, the Ratio Ki in the test filed under Cavia porcellus turned out to be 43.2.

Take `Cc1ccc(CN2CCN(CCCc3ccccc3)CC2)cc1`: the negative-log Ki (pKi) is 8.93 in test [1] and 7.76 in [2]. For the same compound, the Activity in [3], in test [4] and in test [5] was less than 5% in each case. For the same compound, in the test listed under Cavia porcellus, the Ratio Ki amounted to 15.

Consider `COc1cccc(CN2CCN(CCCc3ccccc3)CC2)c1`, for which the figures for the negative logarithm of the Ki (pKi) in test [1] and in [2] were 9.06 and 7.85, respectively. Further, the Activity in test [3], in [4] and in [5] was less than 5% in each case. Moreover, the Ratio Ki in the test listed under Cavia porcellus turned out to be 16.3.

For `O=[N+]([O-])c1ccccc1CN1CCN(CCCc2ccccc2)CC1`, the pKi was 8.55 in test [1] and 8.42 in [2]. The Activity in test [3], in test [4] and in [5] was less than 5% throughout. Also, the Ratio Ki in the test listed under Cavia porcellus stood at 1.4.

Consider `Fc1cccc(CN2CCN(CCCc3ccccc3)CC2)c1`, for which the negative-log Ki (pKi) in test [1] was 8.87; in test [2] it was 7.86. The Activity in test [3], in test [4] and in test [5] was less than 5% throughout. Moreover, in the test listed under Cavia porcellus, the Ratio Ki was 10.2.

Turning to `O=[N+]([O-])c1ccc(CN2CCN(CCCc3ccccc3)CC2)cc1`, the negative-log Ki (pKi) was 9.43 in [1] and 8.48 in [2]. Also, the Activity in test [3], in test [4] and in [5] was less than 5% each time. In addition, the Ratio Ki in the test filed under Cavia porcellus stood at 8.9.

As to `COc1ccc2c(c1)[C@]13CCCC[C@@H]1[C@H](C2)N(C)CC3` [DEXTROMETHORPHAN], the pIC50 in test [8] was 6.63; in [9] it was 7.82.
